Laboratory results: ChEMBL document CHEMBL1124493, “Synthesis and tumor uptake of 5-82Br- and 5-131I-labeled 5-halo-1-(2-fluoro-2-deoxy-beta-D-ribofuranosyl)uracils” (J Med Chem, 1989)
Values belong to the molecule of their own block, whether it stands above or below them.

How the values were obtained:
Mus musculus [1] = assay: Biodistribution of intravenously injected [131I]-labeled compound in bone of BDF1 female mice bearing subcutaneous Lewis lung carcinoma after 4 hours; type: ADME, organism-based, Bone element; details: in vivo, iv
Summary of the method: (§1)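 Female BDF1 mice bearing subcutaneous Lewis lung carcinoma received a single intravenous dose of 0.5-1.8 μg of the 131I-labeled nucleoside (55-110 kBq). They were sacrificed at set times, and tissues were weighed wet and γ-counted. Activity is expressed as percent of injected dose per gram of wet tissue, given as mean ± standard deviation for six animals.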

Mus musculus [2] = assay: Biodistribution of intravenously injected [131I]-labeled compound in blood of BDF1 female mice bearing subcutaneous Lewis lung carcinoma after 1 hours; type: ADME, organism-based; details: in vivo, iv; summary of the method: as §1
Mus musculus [3] = assay: Biodistribution of intravenously injected [131I]-labeled compound in bone of BDF1 female mice bearing subcutaneous Lewis lung carcinoma after 8 hours; type: ADME, organism-based, Bone element; details: in vivo, iv; summary of the method: as §1
Mus musculus [4] = assay: Biodistribution of intravenously injected [131I]-labeled compound in gut of BDF1 female mice bearing subcutaneous Lewis lung carcinoma after 2 hours; type: ADME, organism-based; details: in vivo, iv; summary of the method: as §1
Mus musculus [5] = assay: Biodistribution of intravenously injected [131I]-labeled compound in heart of BDF1 female mice bearing subcutaneous Lewis lung carcinoma after 2 hours; type: ADME, organism-based; details: in vivo, iv; summary of the method: as §1
Mus musculus [6] = assay: Biodistribution of intravenously injected [131I]-labeled compound in heart of BDF1 female mice bearing subcutaneous Lewis lung carcinoma after 24 hours; type: ADME, organism-based; details: in vivo, iv; summary of the method: as §1
Mus musculus [7] = assay: Biodistribution of intravenously injected [131I]-labeled compound in heart of BDF1 female mice bearing subcutaneous Lewis lung carcinoma after 4 hours; type: ADME, organism-based; details: in vivo, iv; summary of the method: as §1
Mus musculus [8] = assay: Biodistribution of intravenously injected [131I]-labeled compound in kidney of BDF1 female mice bearing subcutaneous Lewis lung carcinoma after 1 hours; type: ADME, organism-based; details: in vivo, iv; summary of the method: as §1
Mus musculus [9] = assay: Biodistribution of intravenously injected [131I]-labeled compound in kidney of BDF1 female mice bearing subcutaneous Lewis lung carcinoma after 2 hours; type: ADME, organism-based; details: in vivo, iv; summary of the method: as §1
Mus musculus [10] = assay: Biodistribution of intravenously injected [131I]-labeled compound in lung of BDF1 female mice bearing subcutaneous Lewis lung carcinoma after 1 hours; type: ADME, organism-based; details: in vivo, iv; summary of the method: as §1
Mus musculus [11] = assay: Biodistribution of intravenously injected [131I]-labeled compound in lung of BDF1 female mice bearing subcutaneous Lewis lung carcinoma after 4 hours; type: ADME, organism-based; details: in vivo, iv; summary of the method: as §1
Mus musculus [12] = assay: Biodistribution of intravenously injected [131I]-labeled compound in lung of BDF1 female mice bearing subcutaneous Lewis lung carcinoma after 8 hours; type: ADME, organism-based; details: in vivo, iv; summary of the method: as §1
Mus musculus [13] = assay: Biodistribution of intravenously injected [131I]-labeled compound in muscle of BDF1 female mice bearing subcutaneous Lewis lung carcinoma after 4 hours; type: ADME, organism-based, Muscle tissue; details: in vivo, iv
Summary of the method: (§2)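 Female BDF1 mice with subcutaneous Lewis lung carcinoma given i.v. 0.5-1.8 μg of 131I-labeled nucleoside (55-110 kBq). Killed at set times. Tissues weighed wet and γ-counted. Radioactivity expressed as percent injected dose per gram wet tissue, mean ± SD of six animals.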

Mus musculus [14] = species: Mus musculus; assay: Inhibition constant for influx competition with [6-3H]thymidine in mouse erythrocytes; type: functional
Summary of the method: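 Freshly harvested mouse erythrocytes were exposed to various concentrations of test nucleoside and [6-3H]thymidine, and zero-trans thymidine influx was measured. Extracellular [6-3H]thymidine was measured over time by liquid scintillation counting of aliquots. The Ki for competition at the nucleoside transporter was derived by previously described methods.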

Mus musculus [15] = assay: Biodistribution of intravenously injected [131I]-labeled compound in stomach of BDF1 female mice bearing subcutaneous Lewis lung carcinoma after 2 hours; type: ADME, organism-based; details: in vivo, iv; summary of the method: as §2
Mus musculus [16] = assay: Biodistribution of intravenously injected [131I]-labeled compound in stomach of BDF1 female mice bearing subcutaneous Lewis lung carcinoma after 8 hours; type: ADME, organism-based; details: in vivo, iv; summary of the method: as §2
Mus musculus [17] = species: Mus musculus; assay: Urinary iodide observed in BDF1 female mice bearing lewis lung tumor after 0-0.5 hr of injected [131I]-compound; type: functional, tissue-based; details: Urine
Mus musculus [18] = species: Mus musculus; assay: Urinary [131I]- compound observed in BDF1 female mice bearing lewis lung tumor after 2-3 hr of injected [131I]-compound; type: functional, tissue-based; details: Urine
Mus musculus [19] = species: Mus musculus; assay: Urinary [131I]5-iodouracil observed in BDF1 female mice bearing lewis lung tumor after 24 hr of injected [131I]-compound; type: functional, tissue-based; details: Urine
Mus musculus [20] = species: Mus musculus; assay: Urinary iodide observed in BDF1 female mice bearing lewis lung tumor after 24 hr of injected [131I]-compound; type: functional, tissue-based; details: Urine
Mus musculus [21] = species: Mus musculus; assay: Other urinary compounds observed in BDF1 female mice bearing lewis lung tumor after 24 hr of injected [131I]-compound; type: functional, tissue-based; details: Urine
Mus musculus [22] = assay: Biodistribution of intravenously injected [131I]-labeled compound in skin of BDF1 female mice bearing subcutaneous Lewis lung carcinoma after 1 hours; type: ADME, organism-based, Zone of skin; details: in vivo, iv; summary of the method: as §2
Mus musculus [23] = assay: Biodistribution of intravenously injected [82Br]-labeled compound in bone of BDF1 female mice bearing subcutaneous Lewis lung carcinoma after 1 hours; type: ADME, organism-based, Bone element; details: in vivo, iv
Summary of the method: (§3)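 82Br-labeled nucleoside given intravenously to female BDF1 mice bearing subcutaneous Lewis lung carcinoma, at 47-130 μg carrying 20-60 kBq. Mice sacrificed at each time point. Wet-weighed tissues γ-counted. Values are percent injected dose per gram wet tissue, mean ± SD, n = 6.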

Mus musculus [24] = assay: Biodistribution of intravenously injected [82Br]-labeled compound in bone of BDF1 female mice bearing subcutaneous Lewis lung carcinoma after 24 hours; type: ADME, organism-based, Bone element; details: in vivo, iv; summary of the method: as §3
Mus musculus [25] = assay: Biodistribution of intravenously injected [82Br]-labeled compound in gut of BDF1 female mice bearing subcutaneous Lewis lung carcinoma after 0.25 hours; type: ADME, organism-based; details: in vivo, iv; summary of the method: as §3
Mus musculus [26] = assay: Biodistribution of intravenously injected [82Br]-labeled compound in gut of BDF1 female mice bearing subcutaneous Lewis lung carcinoma after 0.50 hours; type: ADME, organism-based; details: in vivo, iv, 0.5 h; summary of the method: as §3
Mus musculus [27] = assay: Biodistribution of intravenously injected [82Br]-labeled compound in gut of BDF1 female mice bearing subcutaneous Lewis lung carcinoma after 8 hours; type: ADME, organism-based; details: in vivo, iv
Summary of the method: (§4)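 Female BDF1 mice with subcutaneous Lewis lung carcinoma given an iv injection of [82Br]-labelled nucleoside, 47-130 μg carrying 20-60 kBq 82Br. Tissues were excised, weighed wet and γ-counted. Values are percent injected dose per gram of wet tissue, mean ± standard deviation of six animals, with organ-to-tumour ratios derived.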

Mus musculus [28] = assay: Biodistribution of intravenously injected [82Br]-labeled compound in heart of BDF1 female mice bearing subcutaneous Lewis lung carcinoma after 0.50 hours; type: ADME, organism-based; details: in vivo, iv, 0.5 h; summary of the method: as §4
Mus musculus [29] = assay: Biodistribution of intravenously injected [82Br]-labeled compound in kidney of BDF1 female mice bearing subcutaneous Lewis lung carcinoma after 0.5 hours; type: ADME, organism-based; details: in vivo, iv; summary of the method: as §4
Mus musculus [30] = assay: Biodistribution of intravenously injected [82Br]-labeled compound in kidney of BDF1 female mice bearing subcutaneous Lewis lung carcinoma after 2 hours; type: ADME, organism-based; details: in vivo, iv; summary of the method: as §4
Mus musculus [31] = assay: Biodistribution of intravenously injected [82Br]-labeled compound in liver of BDF1 female mice bearing subcutaneous Lewis lung carcinoma after 1 hours; type: ADME, organism-based; details: in vivo, iv; summary of the method: as §4
Mus musculus [32] = assay: Biodistribution of intravenously injected [82Br]-labeled compound in blood of BDF1 female mice bearing subcutaneous Lewis lung carcinoma after 24 hours; type: ADME, organism-based; details: in vivo, iv; summary of the method: as §3
Mus musculus [33] = assay: Biodistribution of intravenously injected [82Br]-labeled compound in lung of BDF1 female mice bearing subcutaneous Lewis lung carcinoma after 1 hours; type: ADME, organism-based; details: in vivo, iv; summary of the method: as §4
Mus musculus [34] = assay: Biodistribution of intravenously injected [82Br]-labeled compound in lung of BDF1 female mice bearing subcutaneous Lewis lung carcinoma after 24 hours; type: ADME, organism-based; details: in vivo, iv; summary of the method: as §4
Mus musculus [35] = assay: Biodistribution of intravenously injected [82Br]-labeled compound in muscle of BDF1 female mice bearing subcutaneous Lewis lung carcinoma after 4 hours; type: ADME, organism-based, Muscle tissue; details: in vivo, iv; summary of the method: as §4
Mus musculus [36] = assay: Biodistribution of intravenously injected [82Br]-labeled compound in liver of BDF1 female mice bearing subcutaneous Lewis lung carcinoma after 4 hours; type: ADME, organism-based; details: in vivo, iv; summary of the method: as §4
Mus musculus [37] = assay: Biodistribution of intravenously injected [82Br]-labeled compound in stomach of BDF1 female mice bearing subcutaneous Lewis lung carcinoma after 4 hours; type: ADME, organism-based; details: in vivo, iv
Mus musculus [38] = assay: Biodistribution of intravenously injected [82Br]-labeled compound in stomach of BDF1 female mice bearing subcutaneous Lewis lung carcinoma after 8 hours; type: ADME, organism-based; details: in vivo, iv

Injected dose/g (Mus musculus [1]): 1.3% | Injected dose/g (Mus musculus [2]): 13.3% | Injected dose/g (Mus musculus [3]): 0.7% | Injected dose/g (Mus musculus [4]): 1.9% | Injected dose/g (Mus musculus [5]): 5.7% | Injected dose/g (Mus musculus [6]): 0.1% | Injected dose/g (Mus musculus [7]): 3.5% | Injected dose/g (Mus musculus [8]): 12% | Injected dose/g (Mus musculus [9]): 8.5% | Injected dose/g (Mus musculus [10]): 7% | Injected dose/g (Mus musculus [11]): 4.5% | Injected dose/g (Mus musculus [12]): 2.6% | Injected dose/g (Mus musculus [13]): 1.3% | Ki (Mus musculus [14]): 410 µM | Injected dose/g (Mus musculus [15]): 4% | Injected dose/g (Mus musculus [16]): 5.3% | Injected dose/g (Mus musculus [22]): 5%
Compound: O=c1[nH]c(=O)n([C@@H]2O[C@H](CO)[C@@H](O)[C@H]2F)cc1I
Radioactive constituents (Mus musculus [17]): 4.7% | Radioactive constituents (Mus musculus [18]): 82.8% | Radioactive constituents (Mus musculus [19]): 0% | Radioactive constituents (Mus musculus [20]): 62.6% | Radioactive constituents (Mus musculus [21]): 0%

Injected dose/g (Mus musculus [23]): 0.26% | Injected dose/g (Mus musculus [24]): 0.14% | Injected dose/g (Mus musculus [25]): 1.19% | Injected dose/g (Mus musculus [26]): 0.72% | Injected dose/g (Mus musculus [27]): 0.33% | Injected dose/g (Mus musculus [28]): 0.76% | Injected dose/g (Mus musculus [29]): 2.68% | Injected dose/g (Mus musculus [30]): 0.71% | Injected dose/g (Mus musculus [31]): 0.34% | Injected dose/g (Mus musculus [32]): 0.51% | Injected dose/g (Mus musculus [33]): 0.52% | Injected dose/g (Mus musculus [34]): 0.35% | Injected dose/g (Mus musculus [35]): 0.12% | Injected dose/g (Mus musculus [36]): 0.23% | Injected dose/g (Mus musculus [37]): 0.4% | Injected dose/g (Mus musculus [38]): 0.53% | Ki (Mus musculus [14]): 390 µM
Compound: O=c1[nH]c(=O)n([C@H]2O[C@@H](CO)[C@H](O)[C@H]2F)cc1Br
